In assay [1] the test system is SiHa. The experiment in a line: Growth inhibition of human SiHa cells incubated for 72 hrs at 10 uM by CCK8 assay. The format is functional. Particulars: read-out: GI. A digest of the protocol: (§1)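 CCK8 viability assay on a panel of human cancer cell lines, with an initial screen at fixed concentrations of 1 µM and 10 µM.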
In general terms: Formazan colour is commonly taken as a measure of viable cells.

Assay [2] relates to A549. The experiment in a line: Growth inhibition of human A549 cells incubated for 72 hrs at 1 uM by CCK8 assay. The format is functional. Particulars: A549, 72 h, read-out: GI. An outline of the steps:
as §1

The target in assay [3] is CDK4/Cyclin D3 (Homo sapiens) (UniProt P11802+P30281). In words: Inhibition of human CDK4/CyclinD3 at 1 uM by enzymatic radiometric assay. It counts as protein-complex assay. An outline of the steps:
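Kinase panel run through the Eurofins KinaseProfiler, with compound at a fixed 1 µM. Values are means of two independent experiments.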

Assay [4] has as its system T47D. In words: Growth inhibition of human T47D cells incubated for 72 hrs at 1 uM by CCK8 assay. The format is functional. Conditions: read-out: GI. An outline of the steps: as §1
The target in assay [5] is Vascular endothelial growth factor receptor 2 (Homo sapiens, UniProt P35968). In words: Inhibition of human VEGFR2 at 1 uM by enzymatic radiometric assay.
Vascular endothelial growth factor receptor 2, sequence (P35968 whole entry): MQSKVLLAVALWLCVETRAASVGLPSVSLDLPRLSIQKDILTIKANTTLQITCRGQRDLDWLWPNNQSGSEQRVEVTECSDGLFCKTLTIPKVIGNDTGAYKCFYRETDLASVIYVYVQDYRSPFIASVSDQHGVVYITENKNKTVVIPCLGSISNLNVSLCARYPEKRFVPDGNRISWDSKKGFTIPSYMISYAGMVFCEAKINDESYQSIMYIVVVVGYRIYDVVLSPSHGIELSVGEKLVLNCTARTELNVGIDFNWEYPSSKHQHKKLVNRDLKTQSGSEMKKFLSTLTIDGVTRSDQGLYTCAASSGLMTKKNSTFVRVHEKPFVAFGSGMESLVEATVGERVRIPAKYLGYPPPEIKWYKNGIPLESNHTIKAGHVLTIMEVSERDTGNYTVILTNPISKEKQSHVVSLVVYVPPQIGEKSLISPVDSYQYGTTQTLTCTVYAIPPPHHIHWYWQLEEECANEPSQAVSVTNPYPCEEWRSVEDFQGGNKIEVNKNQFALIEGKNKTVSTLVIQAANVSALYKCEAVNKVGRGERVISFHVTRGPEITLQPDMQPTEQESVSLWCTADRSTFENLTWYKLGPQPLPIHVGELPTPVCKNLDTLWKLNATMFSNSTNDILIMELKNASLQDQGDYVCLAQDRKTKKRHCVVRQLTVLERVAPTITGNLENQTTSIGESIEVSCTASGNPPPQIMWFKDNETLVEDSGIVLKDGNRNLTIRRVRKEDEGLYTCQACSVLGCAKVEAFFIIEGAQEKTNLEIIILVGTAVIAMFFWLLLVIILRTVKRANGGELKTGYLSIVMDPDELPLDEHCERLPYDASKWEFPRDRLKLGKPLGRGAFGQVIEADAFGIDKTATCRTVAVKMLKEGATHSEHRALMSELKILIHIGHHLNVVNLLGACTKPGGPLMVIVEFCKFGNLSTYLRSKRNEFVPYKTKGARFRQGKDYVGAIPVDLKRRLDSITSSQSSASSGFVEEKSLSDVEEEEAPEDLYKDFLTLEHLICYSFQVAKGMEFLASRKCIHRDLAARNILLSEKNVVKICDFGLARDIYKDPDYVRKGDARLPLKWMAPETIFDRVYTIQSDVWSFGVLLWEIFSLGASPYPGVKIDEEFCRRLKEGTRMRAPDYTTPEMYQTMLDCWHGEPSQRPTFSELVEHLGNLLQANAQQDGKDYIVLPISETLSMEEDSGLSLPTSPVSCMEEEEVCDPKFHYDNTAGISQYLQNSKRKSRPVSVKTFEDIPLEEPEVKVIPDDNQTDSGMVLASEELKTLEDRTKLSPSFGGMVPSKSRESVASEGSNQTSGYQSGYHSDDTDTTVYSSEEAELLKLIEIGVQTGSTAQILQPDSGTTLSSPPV
For assay [6], the system named is NCI-H1299. In words: Growth inhibition of human H1299 cells incubated for 72 hrs at 10 uM by CCK8 assay. Particulars: NCI-H1299, 72 h, read-out: GI. The format is functional. A digest of the protocol:
as §1

For assay [7], the system named is SiHa. In words: Growth inhibition of human SiHa cells incubated for 72 hrs at 1 uM by CCK8 assay. Conditions: read-out: GI. The format is functional. An outline of the steps:
as §1

Assay [8] deals with OVCAR-5. In words: Growth inhibition of human OVCAR5 cells incubated for 72 hrs at 10 uM by CCK8 assay. The format is functional. Conditions: OVCAR-5, 72 h, read-out: GI. A digest of the protocol:
as §1

Assay [9] concerns T47D. The experiment in a line: Growth inhibition of human T47D cells incubated for 72 hrs at 10 uM by CCK8 assay. The format is functional. Conditions: read-out: GI. A digest of the protocol:
as §1

Assay [10] deals with A549. In words: Growth inhibition of human A549 cells incubated for 72 hrs at 10 uM by CCK8 assay. The format is functional. Particulars: A549, 72 h, read-out: GI. A digest of the protocol:
as §1

Assay [11] deals with NCI-H460. In words: Growth inhibition of human H460 cells incubated for 72 hrs at 1 uM by CCK8 assay. The format is functional. Conditions: NCI-H460, 72 h, read-out: GI. An outline of the steps: as §1
In assay [12] the test system is NCI-H460. In words: Growth inhibition of human H460 cells incubated for 72 hrs at 10 uM by CCK8 assay. Particulars: NCI-H460, 72 h, read-out: GI. The format is functional. A digest of the protocol:
as §1

The subject of assay [13] is NCI-H1299. In words: Growth inhibition of human H1299 cells incubated for 72 hrs at 1 uM by CCK8 assay. Particulars: NCI-H1299, 72 h, read-out: GI. The format is functional. A digest of the protocol: as §1
The test system of assay [14] is OVCAR-5. The experiment in a line: Growth inhibition of human OVCAR5 cells incubated for 72 hrs at 1 uM by CCK8 assay. Conditions: OVCAR-5, 72 h, read-out: GI. It counts as functional. An outline of the steps: as §1

For `Cc1ccc(NC(=O)C2(C(=O)Nc3ccc(Nc4ncc5cc(C(=O)N(C)C)n(C6CCCC6)c5n4)cc3)CC2)cc1`, the inhibition of growth at 10 µM in the assay with SiHa [1] was 104%; in the assay on NCI-H1299 [6], 84.5%; in the assay on OVCAR-5 [8], 80.6%; with T47D [9], 99.6%; with A549 [10], 90.6%. In addition, the values for the inhibition of growth at 1 µM in the assay on A549 [2], in the assay with T47D [4] and in the assay with SiHa [7] were 40.2%, 47.9% and 37%, respectively. The inhibition – broadly, the relative decrease from the control value, in per cent – was found to be 62% in [3] and 9% in [5].
On to `Cc1cccc(NC(=O)C2(C(=O)Nc3ccc(Nc4ncc5cc(C(=O)N(C)C)n(C6CCCC6)c5n4)cc3)CC2)c1`, for which the values for the inhibition of growth at 1 µM with A549 [2] and with T47D [4] were 35.2% and 45.7%, respectively. For the same compound, the inhibition in assay [3] is 66%; in [5], 5%. Also, the inhibition of growth at 10 µM was 95.3% with T47D [9] and 86.1% in the assay on A549 [10].
For the compound `CN(C)C(=O)c1cc2cnc(Nc3ccc(NC(=O)C4(C(=O)Nc5ccc(F)cc5)CC4)cn3)nc2n1C1CCCC1`, the values for the inhibition in [3] and in assay [5] were 85% and -3%, respectively.
On to `CN(C)C(=O)c1cc2cnc(Nc3ccc(NC(=O)C4(C(=O)Nc5cccc(C#N)c5)CC4)cc3)nc2n1C1CCCC1`, for which the inhibition of growth at 1 µM with A549 [2] is 70.8%. For the same compound, the results for the inhibition in assay [3] and in [5] were 53% and 29%, respectively. In the assay with A549 [10], the inhibition of growth at 10 µM was found to be 73.6%.
As to `CN(C)C(=O)c1cc2cnc(Nc3ccc(NC(=O)C4(C(=O)Nc5cccc(F)c5)CC4)cc3)nc2n1C1CCCC1`, the inhibition of growth at 1 µM was 45.1% in the assay on NCI-H460 [11]; 33.2% in the assay on A549 [2]; -3.2% in the assay on T47D [4]; 64.2% in the assay with NCI-H1299 [13]; 29.7% with SiHa [7]; 26.3% in the assay on OVCAR-5 [14]. Further, the inhibition of growth at 10 µM was 107% with SiHa [1]; 98.8% in the assay on NCI-H460 [12]; 87% in the assay on NCI-H1299 [6]; 85.6% with OVCAR-5 [8]; -0.4% in the assay on T47D [9]; 91.8% in the assay on A549 [10]. The inhibition in assay [3] worked out at 61%; in assay [5], 7%.
`CN(C)C(=O)c1cc2cnc(Nc3ccc(NC(=O)C4(C(=O)Nc5ccc(C#N)cc5)CC4)cc3)nc2n1C1CCCC1`: the inhibition of growth at 1 µM in the assay on A549 [2] came to 86.1%. Besides, the inhibition in [3] was 84%; in assay [5] it was 21%. Further, in the assay with A549 [10], the inhibition of growth at 10 µM came out at 95%.
For `CN(C)C(=O)c1cc2cnc(Nc3ccc(NC(=O)C4(C(=O)Nc5ccccc5)CC4)cc3)nc2n1C1CCCC1`, the inhibition of growth at 1 µM with NCI-H460 [11] was found to be 42.4%; in the assay on A549 [2], 75%; in the assay with T47D [4], 52.8%; in the assay with NCI-H1299 [13] it was 71.2%; in the assay with SiHa [7] it was 58%; in the assay on OVCAR-5 [14], 52.1%. For the same compound, the inhibition of growth at 10 µM in the assay with SiHa [1] came out at 106%; with NCI-H460 [12] it was 95.9%; in the assay with NCI-H1299 [6], 90.5%; in the assay on OVCAR-5 [8], 77.1%; in the assay with T47D [9], 93.9%; in the assay with A549 [10], 88.8%. The inhibition was 82% in assay [3] and 8% in assay [5].
For the compound `COC(=O)c1ccc(NC(=O)C2(C(=O)Nc3ccc(Nc4ncc5cc(C(=O)N(C)C)n(C6CCCC6)c5n4)cc3)CC2)cc1`, in the assay on A549 [2], the inhibition of growth at 1 µM was determined as 77.1%. The inhibition in assay [3] stood at 77%; in assay [5] it was 2%. In the assay with A549 [10], the inhibition of growth at 10 µM stood at 92%.
On to `CN(C)C(=O)c1cc2cnc(Nc3ccc(NC(=O)C4(C(=O)Nc5ccc(C(F)(F)F)cc5)CC4)cc3)nc2n1C1CCCC1`, for which the inhibition of growth at 1 µM was -25.3% in the assay on A549 [2] and 29.6% in the assay with T47D [4]. The figures for the inhibition in assay [3] and in assay [5] were 32% and 1%, respectively. The inhibition of growth at 10 µM is 94.9% in the assay with T47D [9] and 87.9% in the assay with A549 [10].
On to `COc1cccc(NC(=O)C2(C(=O)Nc3ccc(Nc4ncc5cc(C(=O)N(C)C)n(C6CCCC6)c5n4)cc3)CC2)c1`, for which the inhibition of growth at 1 µM in the assay on A549 [2] turned out to be 77.2%; with T47D [4] it was 56.3%. Besides, the inhibition in assay [3] is 66%; in [5] it was -2%. Besides, the values for the inhibition of growth at 10 µM with T47D [9] and in the assay on A549 [10] were 93.5% and 96%, respectively.
For the compound `COc1ccc(NC(=O)C2(C(=O)Nc3ccc(Nc4ncc5cc(C(=O)N(C)C)n(C6CCCC6)c5n4)cc3)CC2)cc1`, the inhibition of growth at 1 µM in the assay with A549 [2] came to 74.4%; with T47D [4] it was 76.4%. Further, the values for the inhibition in assay [3] and in assay [5] were 77% and 19%, respectively. Moreover, the inhibition of growth at 10 µM in the assay on T47D [9] came to 96.1%; with A549 [10], 78.5%.
Regarding `CN(C)C(=O)c1cc2cnc(Nc3ccc(NC(=O)C4(C(=O)Nc5ccc(Cl)cc5)CC4)cc3)nc2n1C1CCCC1`, the inhibition of growth at 1 µM in the assay with NCI-H460 [11] was 21.3%; with A549 [2] it was 24.7%; with T47D [4], 22.8%; in the assay on NCI-H1299 [13], 52.2%; with SiHa [7], -0.8%; in the assay on OVCAR-5 [14], 8.1%. Besides, the inhibition in [3] turned out to be 65%; in assay [5] it was 5%. Also, the inhibition of growth at 10 µM turned out to be 95.7% with NCI-H460 [12]; 88.6% with NCI-H1299 [6]; 85.3% with OVCAR-5 [8]; 95% in the assay on T47D [9]; 100% in the assay with A549 [10].
Regarding `CN(C)C(=O)c1cc2cnc(Nc3ccc(NC(=O)C4(C(=O)Nc5cccc(C(F)(F)F)c5)CC4)cc3)nc2n1C1CCCC1`, the inhibition of growth at 1 µM in the assay on A549 [2] is 15.7%; in the assay on T47D [4], 9.7%. The inhibition is 26% in assay [3] and -10% in assay [5]. The inhibition of growth at 10 µM is 92.7% in the assay on T47D [9] and 89.2% in the assay with A549 [10].
Regarding `COC(=O)c1cccc(NC(=O)C2(C(=O)Nc3ccc(Nc4ncc5cc(C(=O)N(C)C)n(C6CCCC6)c5n4)cc3)CC2)c1`, in the assay with A549 [2], the inhibition of growth at 1 µM worked out at 10.5%. Further, the results for the inhibition in assay [3] and in [5] were 76% and -7%, respectively. Besides, in the assay on A549 [10], the inhibition of growth at 10 µM was found to be 91%.
Consider `CN(C)C(=O)c1cc2cnc(Nc3ccc(N4CCN(C(=O)C5(C(=O)Nc6ccc(F)cc6)CC5)CC4)cn3)nc2n1C1CCCC1`, for which the inhibition in assay [3] was 97%; in assay [5], -8%.
Regarding `CN(C)C(=O)c1cc2cnc(Nc3ccc(NC(=O)C4(C(=O)Nc5cccc(Br)c5)CC4)cc3)nc2n1C1CCCC1`, the inhibition of growth at 10 µM with SiHa [1] is 92.5%; in the assay with NCI-H1299 [6], 77.5%; with OVCAR-5 [8] it was 89.6%; with T47D [9], 94.6%; in the assay with A549 [10], 92.2%. The inhibition of growth at 1 µM amounted to 20.2% in the assay on A549 [2]; 29.1% in the assay on T47D [4]; 46.6% in the assay on NCI-H1299 [13]; 13.9% in the assay with SiHa [7]; 0.04% in the assay on OVCAR-5 [14]. Moreover, the inhibition in [3] was determined as 72%; in [5], 6%.

The values above are taken from ChEMBL document CHEMBL4052710 (Bioorg Med Chem Lett, 2017).
